KCNQ1 inh: inhibitors of human KCNQ1 potassium channel; 1.3% of 310,000 active; CHO-K1 KCNQ1, FluxOR thallium flux fluorescence; stronger effect = higher value; B-score at 10 µM; P51787;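 active means compounds whose thallium flux B-score, printed positive for inhibition, exceeds three library SD while starting fluorescence stays within three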;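 further: channel opened by potassium depolarization with thallium stimulus after 20 min compound exposure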
Target sequence (P51787 whole entry, looked up): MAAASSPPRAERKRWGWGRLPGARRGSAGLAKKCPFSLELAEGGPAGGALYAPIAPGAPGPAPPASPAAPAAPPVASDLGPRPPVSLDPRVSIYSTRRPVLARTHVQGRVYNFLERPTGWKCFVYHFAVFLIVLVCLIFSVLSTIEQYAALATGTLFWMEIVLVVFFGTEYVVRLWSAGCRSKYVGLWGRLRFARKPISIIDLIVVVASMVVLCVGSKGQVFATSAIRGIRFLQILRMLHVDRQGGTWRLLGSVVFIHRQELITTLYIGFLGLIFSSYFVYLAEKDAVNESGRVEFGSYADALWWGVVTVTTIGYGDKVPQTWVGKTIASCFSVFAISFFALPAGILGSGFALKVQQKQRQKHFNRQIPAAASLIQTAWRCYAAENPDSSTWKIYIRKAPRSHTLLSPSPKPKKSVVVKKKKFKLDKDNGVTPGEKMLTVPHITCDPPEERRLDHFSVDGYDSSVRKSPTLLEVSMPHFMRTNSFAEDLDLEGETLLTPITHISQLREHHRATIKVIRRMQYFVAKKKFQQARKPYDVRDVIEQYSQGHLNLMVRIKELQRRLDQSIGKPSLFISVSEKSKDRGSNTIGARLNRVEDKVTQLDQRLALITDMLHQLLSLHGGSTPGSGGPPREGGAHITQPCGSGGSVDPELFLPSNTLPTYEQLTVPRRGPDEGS
KCNK9 inh: blocks the human KCNK9 two-pore domain potassium channel | Q9NPC2 | HEK293 KCNK9, FluxOR thallium flux fluorescence; stronger effect = lower value | B-score at 10 µM | 1.2% of 310,000 active;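 active means ratio B-score over 3 SD below the library mean, with starting fluorescence within 5 SD of its mean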;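 further: negative B-score means less thallium flux so channel inhibition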
KCNQ1 act: human KCNQ1 channel potentiation or activation | B-score at 10 µM | AID 2648 | CHO-K1 KCNQ1, thallium flux FluxOR fluorescence; stronger effect = higher value | 0.35% of 310,000 active;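 active means fluorescence ratio B-score, a plate-corrected score, at least three library SD, with initial intensity B-score within 5 SD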
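Medium – assay buffer, equal DMSO in all wells · Material – CHO-K1 cell line with stable KCNQ1 potassium channel expression · Signal – kinetic FluxOR thallium fluorescence, 10-s 1-Hz baseline, 110-s post-stimulus read · Compound – single concentration per compound, DMSO matched to controls · Schedule – 37 °C overnight plating, 90-min dark dye load, 20-min compound pretreatment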
KCNK3 block: human KCNK3 channel inhibition, primary screen. AID 602410. CHO-KCNK3 thallium flux, FluxOR fluorescence; stronger effect = lower value. O14649. B-score at 10 µM. 0.84% of 340,000 active;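 active means B-score under library mean minus 4 SD, starting fluorescence ratio at most library mean plus 5 SD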;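 further: more negative B-score means stronger inhibition of thallium flux through KCNK3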
KCC2 mod: modulates chloride dependent transport by human KCC2; Q9H2X9; KCC2 cells, thallium flux FluoZin-2 fluorescence; AID 1456; B-score of Tl+ flux slope (higher = more flux/activation; lower = inhibition) at 10 µM; 2.2% of 190,000 active;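 active means thallium flux slope and its plate-corrected score both differing from the plate sample mean at a set confidence after two filtering rounds, in either direction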;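 further: slope of fluorescence scaled to starting intensity during 10 to 20 s after thallium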
hERG protect: compounds protecting human hERG from proarrhythmic drug block. CHO-hERG, FluxOR thallium flux, dofetilide IC70 present. activation (rescue from dofetilide block), less the hit threshold, % at 10 µM. 0.51% of 310,000 active;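 active means activation above the mean of controls blocked by dofetilide plus 5 SD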;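 further: thallium influx through hERG after potassium depolarization seen as dye fluorescence rise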
Of the large screens only hits and unclear results are named; the others gave an inactive call. A selection: hits, their analogues and other compounds. The true share with any hit is near 4.1%.

COc1cccc(/C=N/n2c(SC)nnc2-c2ccccc2)c1O	KCNQ1 act 15 (no result: KCC2 mod)
CCOc1ccc(-n2c3nc4ccccc4nc3c3c(=O)n(Cc4ccco4)cnc32)cc1	KCC2 mod 2.8 (no result: KCNQ1 inh, KCNK9 inh, KCNQ1 act, KCNK3 block, hERG protect)
O=C(c1ccc(Cl)nc1)c1cccs1	none (no result: KCNK3 block, KCC2 mod)
O=c1[nH]c(COc2ccc(Cl)cc2Br)nc2ccccc12	none (no result: KCC2 mod)
CCCCCCn1c2c(c(=N)c3c1CCC3)CCC2	KCNQ1 inh 6 (no result: KCC2 mod)
Cc1cc(/C=N/n2c(COc3ccccc3)nc3ccccc3c2=O)c(O)c([N+](=O)[O-])c1	KCNQ1 inh 13
CN(Cc1ccc(C(C)(C)C)cc1)C(=O)c1ccc2c(c1)OCO2	none (no result: KCNQ1 inh, KCNK9 inh, KCNQ1 act, KCC2 mod, hERG protect)
CN(C)S(=O)(=O)c1cccc(NC(=S)Nc2cc(Cl)cc(Cl)c2)c1	KCNQ1 inh 7
COc1ccc(/C=C2\C(=O)NC(=S)N2C(=O)c2ccc(F)cc2)cc1	KCC2 mod 3.4
C=C(C)C1CC=C(C)/C(=N/NC(=S)Nc2ccccc2)C1 (centres undefined)	KCC2 mod 6.49
O=Cc1c(N2CCN(CCO)CC2)nc2ccccn2c1=O	KCNQ1 inh 13 (no result: KCC2 mod)
COc1ccc(NS(=O)(=O)c2cc(NC(=O)c3ccc(=O)[nH]c3)ccc2N2CCCC2)cc1	none (no result: KCC2 mod)
O=C(c1ccc2c(c1)OCO2)C1CCCN(Cc2cn[nH]c2-c2cccc(F)c2)C1 (centres undefined)	none
O=C(/C=C/c1cccc([N+](=O)[O-])c1)NCCSCc1cccc(Cl)c1	KCNK9 inh -7.7
Cn1cnnc1Sc1ccc(C(=O)NCCC(c2ccccc2)c2ccccc2)cc1[N+](=O)[O-]	KCNQ1 inh 10
C/C(=N\NC(=O)c1ccccc1O)c1ccc(Br)s1	KCC2 mod 10.9, hERG protect 5.4
CCOC(=O)c1c(NC(=S)NCCc2ccccc2)sc2c1CC(C(C)C)OC2 (centres undefined)	KCNQ1 act 8, KCC2 mod 8.9
COc1ccc(/C=C/C(=O)NC(=S)NNC(=O)c2cccnc2)cc1	none
N#Cc1c(NC(=O)/C=C/C(=O)O)sc2c1CCN(Cc1ccccc1)C2	KCNQ1 inh 6 (no result: KCC2 mod)
CCN(CC(=O)Nc1ccc(OC)cc1)CC(=O)Nc1ccc(Cl)cc1F	hERG protect 7.3
O=C(Nc1ccc(Br)cc1)c1cccc2c1C(=O)N(C1CCCCC1)C2	none (no result: KCC2 mod)
CNC(=O)COC(=O)c1ccccc1C(=O)c1ccc(Cl)c([N+](=O)[O-])c1	KCNQ1 inh 6
CCCC(=O)OCCNc1cc(Sc2nc3ccccc3[nH]2)c2nonc2c1[N+](=O)[O-]	KCNQ1 inh 6
COc1cc([N+](=O)[O-])ccc1NC(=S)Nc1cc(C(=O)OC(C)C)cc(C(=O)OC(C)C)c1	KCNQ1 inh 6
Cc1ccc(C)c(NC(=S)NNC(=O)c2csc3c2CCC(C)C3)c1 (centres undefined)	KCNQ1 act 19, KCC2 mod 21, hERG protect 6.8
CSc1ccc(C2c3[nH]c4ccccc4c3CCN2C(=O)c2cc(C)n(C)n2)cc1 (centres undefined)	none (no result: KCNK3 block)
CN1C(=O)NC(c2cccc(F)c2)C2=C1CC(C)(C)CC2=O (centres undefined)	none (no result: KCC2 mod)
CC[n+]1ccc(/C=C/c2ccc(N(C)C)cc2)c2ccccc21	KCNK3 block -9.93 (no result: KCNQ1 inh, KCNK9 inh, KCNQ1 act, hERG protect)
CCOC(=O)c1c(-c2ccc(C)o2)csc1NC(=S)NC(=O)N(C)C	KCNQ1 act 39, hERG protect 14 (no result: KCC2 mod)
O=C(NC(=S)Nc1ccc(CN2CCCCC2)cc1)c1cccc(OCc2ccccc2)c1	KCNQ1 inh 8
CC(=O)Nc1ccc2c(c1)C(N1CC3CCC(CC3)C1)c1ccccc1-2 (centres undefined)	KCNK3 block -10 (no result: KCNQ1 inh, KCNK9 inh, KCNQ1 act, KCC2 mod, hERG protect)
COc1ccc(C(=O)N/N=C/c2ccccc2OC(=O)c2ccccc2)cc1	KCNK9 inh -14 (no result: KCC2 mod)
COC(=O)c1cc(=O)n(CCc2ccc(OC)c(OC)c2)c(=Nc2ccc(F)c(Cl)c2)s1	KCNK9 inh -7.5
CC(=O)c1cc2c(cc1NS(=O)(=O)c1ccc3c(c1)OCCO3)OCO2	hERG protect 5.1
Cc1cccc(NC(=O)CSc2nnc([C@@H](N)Cc3ccccc3)o2)c1C	none
CCN1C(=O)C2(C(C(=O)c3cc4ccccc4o3)=C(O)C(=O)N2CCCN2CCOCC2)c2ccccc21 (centres undefined)	none
Cc1ccc(C(=O)CC(=O)c2cccc(F)c2)c(O)c1	KCNQ1 act 16, KCC2 mod 22, hERG protect 10
CCOc1ccccc1C(=O)NCC(=O)OCCCOC(=O)CNC(=O)c1ccccc1OCC	none (no result: KCC2 mod)
Cc1cccc(NC(=O)CNC(=O)c2cccc(-n3cccc3)c2)c1C	none (no result: KCC2 mod)
Cc1cccc(OCC(=O)Nc2ccc3c(c2)nc(CCN2CCC(C)CC2)n3C)c1	none (no result: KCC2 mod)
Cc1cccc(CN2CCN(Cc3cccc4nonc34)CC2CCO)n1 (centres undefined)	none
CC12CCC(C(NC(=S)NN)C1=O)C2(C)C (centres undefined)	none (no result: KCNQ1 inh, KCNK9 inh, KCNQ1 act, KCC2 mod, hERG protect)
C(=N\N1CCN(C2c3ccccc3-c3ccccc32)CC1)/c1ccncc1	none (no result: KCC2 mod)
CCNC(=S)N(CCc1c(C)[nH]c2ccc(C)cc12)Cc1cccnc1	none (no result: KCC2 mod)
COc1ccc(-c2csc(NC(=O)Cc3ccccc3F)n2)c(OC)c1	KCNK9 inh -6.9 (no result: KCC2 mod)
CC1(C)CC(=O)c2c(Cc3ccccc3)n[nH]c2C1	none
O=C(CCc1ccccc1)NC(=S)Nc1ccccc1Br	hERG protect 5.0
C=CCn1c(SCc2csc(C)n2)nc2sc3c(c2c1=O)CCCCC3	none
CCOc1ccc(S(=O)(=O)N2CCN(CCNS(=O)(=O)c3ccc(C)cc3)CC2)cc1	none (no result: KCNQ1 inh, KCNK9 inh, KCNQ1 act, KCC2 mod, hERG protect)
C[C@H](NS(=O)(=O)OCC(Cl)(Cl)Cl)C1CC1c1ccccc1 (some centres undefined)	KCNQ1 inh 6 (no result: KCC2 mod)
NNC(=O)c1cc2c(N3CCC(Cc4ccccc4)CC3)ncnc2s1	KCNQ1 inh 6
CCOC(=O)C(=CNc1cc(C)ccn1)C(=O)OCC	hERG protect 5.1
COCCCNC(=O)Cn1nc(-c2ccccc2OC)ccc1=O	none
O=C(CCNc1ccc(Cl)c(C(F)(F)F)c1)c1ccco1	KCNK9 inh -7.3
O=C(NCCCCc1ccccc1)C1CC(c2cccc([N+](=O)[O-])c2)=NO1 (centres undefined)	none
COc1ccc(/C=N/NC(=O)c2nc(-c3ccccc3)cc(-c3ccccc3)n2)cc1	KCNQ1 inh 10, KCNK9 inh -7.1
CC1CCC(C(C)C)C(OC(=O)C[n+]2cccc(C(N)=O)c2)C1 (centres undefined)	none
Cc1ccc2cc(/C=C3\N=C(c4ccccc4)OC3=O)c(N3CCOCC3)nc2c1	KCNQ1 inh 8 (no result: KCNK3 block, KCC2 mod)
Cc1cc(C(=O)N2CCN(C(c3ccccc3)c3ccccc3)CC2)no1	none
O=C(Nc1ccc(Cl)c([N+](=O)[O-])c1)C(Sc1ccccc1)c1ccccc1 (centres undefined)	KCNQ1 inh 11
Cc1sc2ncnc(N3CCC(C(=O)N4CC(C)SC4=Nc4ccc(Cl)cc4)CC3)c2c1C (centres undefined)	none (no result: KCNQ1 inh, KCNK9 inh, KCNQ1 act, KCC2 mod, hERG protect)

Source: PubChem
